Common to all, as to type: functional
Holding throughout (conditions): Human alphaherpesvirus 1, Vero

Assay [1] deals with Human alphaherpesvirus 1. Put plainly: Antiviral activity against HSV1 infected in african green monkey Vero cells assessed as inhibition of plaque formation at 2 ug/mL after 1 hr relative to control. The gist of the method: (§1)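 Plaque reduction in Vero cells (DMEM, 10% FBS, pH 7.2–7.4). Virus–compound mixture inoculated onto monolayer for 1 h adsorption. Overlay of DMEM with 2% agarose, incubated at 37 °C until plaques formed. Fixed with 10% formalin for 2 h and stained with crystal violet. % inhibition = (untreated count − treated count)/untreated count × 100.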

Assay [2] deals with Human alphaherpesvirus 1. Kind of assay: Antiviral activity against HSV1 infected in african green monkey Vero cells assessed as inhibition of plaque formation at 5 ug/mL after 1 hr relative to control. The gist of the method:
as §1

Assay [3] relates to Human alphaherpesvirus 1. Kind of assay: Antiviral activity against HSV1 infected in african green monkey Vero cells assessed as reduction of plaque formation at 30 ug/mL treated 1 hr after infection measured after 1 hr by replication assay relative to control. The gist of the method:
(§2)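 Replication format. Vero cells seeded at 10⁵ cells/ml and grown 2 days at 37 °C. Infected with HSV-1 at 10⁴ PFU/well for 1 h at 37 °C, then unadsorbed virus washed off three times with supplement-free medium. Plaques formed, fixed, stained and counted. % reduction calculated against infected control wells.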

Assay [4] has as its system Human alphaherpesvirus 1. Put plainly: Antiviral activity against HSV1 infected in african green monkey Vero cells assessed as reduction of plaque formation at 40 ug/mL treated 1 hr after infection measured after 1 hr by replication assay relative to control. The essentials:
as §2

Assay [5] has as its system Human alphaherpesvirus 1. Kind of assay: Antiviral activity against HSV1 infected in african green monkey Vero cells assessed as reduction of plaque formation at 30 ug/mL pretreated 2 hrs before infection measured after 1 hr by adsorption assay relative to control. The gist of the method: (§3)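 Adsorption format. Vero cells seeded at 10⁵ cells/ml and grown 2 days at 37 °C. Compound in supplement-free medium coincubated with cells for 2 h at 4 °C, then washed three times. HSV-1 at 10⁴ PFU/well added to pretreated cells for 1 h. Agarose–DMEM overlay, 37 °C until plaques, formalin fix and crystal violet stain. % plaque reduction calculated against untreated infected cells.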

The subject of assay [6] is Human alphaherpesvirus 1. Kind of assay: Antiviral activity against HSV1 infected in african green monkey Vero cells assessed as reduction of plaque formation at 40 ug/mL pretreated 2 hrs before infection measured after 1 hr by adsorption assay relative to control. The gist of the method:
as §3

In assay [7] the test system is Human alphaherpesvirus 1. Kind of assay: Antiviral activity against HSV1 infected in african green monkey Vero cells assessed as reduction of plaque formation at 30 ug/mL pretreated 1 hr before infection measured after 1 hr by virucidal assay relative to control. The gist of the method:
(§4)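 Virucidal format. 10⁷ PFU HSV-1 in serum-free DMEM mixed with compound for 1 h. Mixture serially diluted 10-fold three times, and each dilution applied to Vero monolayers (10⁵ cells/ml, grown 2 days) for 1 h. DMEM overlay added, incubated at 37 °C, fixed and stained. % plaque reduction calculated against virus not pretreated with compound.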

Assay [8] deals with Human alphaherpesvirus 1. Put plainly: Antiviral activity against HSV1 infected in african green monkey Vero cells assessed as reduction of plaque formation at 20 ug/mL pretreated 2 hrs before infection measured after 1 hr by adsorption assay relative to control. The gist of the method:
as §3

Assay [9] relates to Human alphaherpesvirus 1. Kind of assay: Antiviral activity against HSV1 infected in african green monkey Vero cells assessed as reduction of plaque formation at 20 ug/mL treated 1 hr after infection measured after 1 hr by replication assay relative to control. The gist of the method: as §2
Assay [10] has as its system Human alphaherpesvirus 1. Kind of assay: Antiviral activity against HSV1 infected in african green monkey Vero cells assessed as reduction of plaque formation at 20 ug/mL pretreated 1 hr before infection measured after 1 hr by virucidal assay relative to control. The gist of the method: as §4

As a reminder, the inhibition is the drop in the measured response relative to a control, in per cent.

With `COc1ccc(C2C(=O)C(c3ccc4c(c3)CCCC4)N=C3SCC(=O)N32)cc1OC` (stereo not given), the inhibition at 2 µg/mL in assay [1] was 0%. Also, the inhibition at 5 µg/mL in assay [2] came out at 0%.

Turning to `COc1ccc(C2NC(SC(C(C)=O)C(C)=O)=NC(c3ccc4c(c3)CCCC4)C2=O)cc1OC` (stereo not given), the inhibition at 2 µg/mL in assay [1] was found to be 90%. The inhibition at 5 µg/mL in assay [2] was determined as 95%. For the same compound, the figures for the inhibition at 30 µg/mL in assay [3], in [5] and in assay [7] were 0%, 0% and 28%, respectively. Moreover, the inhibition at 40 µg/mL in [4] and in [6] was 0% each time.

`COc1ccc(C2OC2C(=O)c2ccc3c(c2)CCCC3)cc1OC` (stereo not given): in [1], the inhibition at 2 µg/mL was determined as 24%. Besides, in [2], the inhibition at 5 µg/mL was found to be 57%.

On to `Cc1ccc(C2C(O)C(c3ccc4c(c3)CCCC4)=NN2c2ccccc2)cc1` (stereo not given), for which, in assay [1], the inhibition at 2 µg/mL is 76%. Moreover, the inhibition at 5 µg/mL in assay [2] was 76%.

Turning to `COc1ccc(C2C(=O)C(c3ccc4c(c3)CCCC4)N=C3SC(C(C)=O)=C(C)N32)cc1OC` (stereo not given), the inhibition at 2 µg/mL in assay [1] came to 0%. In addition, the inhibition at 5 µg/mL in assay [2] stood at 14%.

As to `COc1ccc(C2C(=O)C(c3ccc4c(c3)CCCC4)N=C3SC(C)C(=O)N32)cc1OC` (stereo not given), the inhibition at 20 µg/mL in assay [8] was determined as 0%; in [9] it was 60%; in [10] it was 92%. In addition, the inhibition at 2 µg/mL in [1] came to 90%. Also, the inhibition at 5 µg/mL in assay [2] was determined as 100%. Also, the inhibition at 30 µg/mL in assay [3] was 80%; in assay [5], 0%; in [7], 95%.

In the case of `COc1ccc(C2C(=O)C(c3ccc4c(c3)CCCC4)N=c3s/c(=C/c4ccc(Cl)cc4)c(=O)n32)cc1OC` (stereo not given), in assay [1], the inhibition at 2 µg/mL was found to be 0%. The inhibition at 5 µg/mL in assay [2] was found to be 0%.

Turning to `Cc1ccc(C2OC2C(=O)c2ccc3c(c2)CCCC3)cc1` (stereo not given), the inhibition at 2 µg/mL in [1] turned out to be 0%. Besides, the inhibition at 5 µg/mL in assay [2] was found to be 0%.

Turning to `O=C(c1ccc2c(c1)CCCC2)C1OC1c1ccc(Br)cc1` (stereo not given), the inhibition at 2 µg/mL in assay [1] amounted to 30%. For the same compound, the inhibition at 5 µg/mL in assay [2] worked out at 18%.

For the compound `Cc1ccc(-c2cc(-c3ccc4c(c3)CCCC4)nn2-c2ccccc2)cc1`, the inhibition at 2 µg/mL in assay [1] was 3%. Moreover, in assay [2], the inhibition at 5 µg/mL is 26%.

With `Cc1ccc(C2NC(=S)NC(c3ccc4c(c3)CCCC4)C2=O)cc1` (stereo not given), in assay [1], the inhibition at 2 µg/mL is 0%. Also, the inhibition at 5 µg/mL in [2] is 66%.

With `COc1ccc(C2NC(=S)NC(c3ccc4c(c3)CCCC4)C2=O)cc1OC` (stereo not given), the inhibition at 2 µg/mL in assay [1] was found to be 27%. For the same compound, in assay [2], the inhibition at 5 µg/mL came to 54%.

For `O=C(c1ccc2c(c1)CCCC2)C1OC(c2ccc(Br)cc2)C(C(=O)c2ccc3c(c2)CCCC3)OC1c1ccc(Br)cc1` (stereo not given), the inhibition at 2 µg/mL in assay [1] was 0%. The inhibition at 5 µg/mL in assay [2] turned out to be 0%.

With `COc1ccc(C2C(=O)C(c3ccc4c(c3)CCCC4)N=C3SCCC(=O)N32)cc1OC` (stereo not given), in assay [1], the inhibition at 2 µg/mL is 3%. In [2], the inhibition at 5 µg/mL was determined as 30%.

Consider `COc1ccc(C2NC(=O)NC(c3ccc4c(c3)CCCC4)C2=O)cc1OC` (stereo not given), for which, in assay [1], the inhibition at 2 µg/mL was determined as 33%. In [2], the inhibition at 5 µg/mL was determined as 21%.

On to `Cc1ccc(C2NC(=N)NC(c3ccc4c(c3)CCCC4)C2=O)cc1` (stereo not given), for which the inhibition at 2 µg/mL in assay [1] turned out to be 4%. For the same compound, the inhibition at 5 µg/mL in assay [2] amounted to 0%.

With `CCOC(=O)SC1=NC(c2ccc3c(c2)CCCC3)C(=O)C(c2ccc(OC)c(OC)c2)N1` (stereo not given), the inhibition at 2 µg/mL in assay [1] amounted to 61%. In addition, in assay [2], the inhibition at 5 µg/mL was determined as 19%.
